# Bioassay records (PubChem BioAssay)
# Shown are actives, neighbours in structure and some others; about 3.5% of the full set was active somewhere.
# MrgX1 allo act = human MrgX1 positive allosteric modulation, primary screen. 0.63% of 310,000 active. Q96LB2. B-score at 10 µM. AID 588675. MrgX1-HEK293, Fluo-4 calcium flux, FDSS; stronger effect = higher value;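 active = plate-corrected calcium response at least 3 library SD above typical, normal starting fluorescence, not activating the receptor alone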;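 note: compound read alongside a low EC10 to EC30 dose of BAM8-22 agonist; peak minus trough fluorescence over baseline measured at the second addition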
# MrgX1 antag = antagonists of human MrgX1 receptor; Q96LB2; MRGX1-HEK293 calcium flux, Fluo-4, BAM8-22 antagonism; stronger effect = lower value; B-score at 10 µM; 1.3% of 310,000 active;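 active = calcium-response B-score plate-corrected more than 3 library SD below zero, starting fluorescence within 5 deviations, no agonist response on first addition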;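 note: peak minus trough fluorescence over baseline after final BAM8-22 challenge near maximal dose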
# RGS4 pot = RGS4 potentiation or activation; HEK293 M3R/inducible RGS4, carbachol calcium flux Fluo4; stronger effect = lower value; B-score at 10 µM; 0.92% of 310,000 active;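 active = B-score of the integrated calcium signal more than 4 SD below the library mean, with starting fluorescence not abnormally high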;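 note: negative B-score means reduced calcium response which marks RGS4 activation or potentiation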
#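 System: HEK293 FlpIn-TREx cells, stable M3R, doxycycline-inducible RGS4. Timing: overnight RGS4 induction, 30 min dye load 37 °C, 20 min compound RT. Also added: carbachol, ECmax concentration. Measured by: Fluo4 fluorescence kinetic imaging of calcium. Evaluation: integrated calcium ratio converted to B score.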
# RGS4 block = inhibitors of human RGS4. P49798. HEK293 M3R/RGS4 inducible, Fluo-4 calcium flux; stronger effect = higher value; triggered by carbachol at its EC20. B-score at 10 µM. 0.45% of 310,000 active;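 active = B-score, a plate-corrected calcium signal, over three deviations above library mean, with baseline fluorescence within five deviations of library mean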;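 note: RGS4 expression induced by doxycycline in cells with stable M3 receptor; B-score is computed from the integrated fluorescence ratio over baseline after carbachol; higher B-score means a larger calcium signal and so more RGS4 inhibition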
# Target sequence (P49798 whole entry, looked up): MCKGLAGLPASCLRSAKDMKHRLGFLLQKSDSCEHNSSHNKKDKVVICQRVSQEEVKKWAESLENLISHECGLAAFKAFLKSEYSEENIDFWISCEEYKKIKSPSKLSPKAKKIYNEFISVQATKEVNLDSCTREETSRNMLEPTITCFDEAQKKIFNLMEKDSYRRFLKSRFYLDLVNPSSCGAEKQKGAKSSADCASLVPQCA
# MrgX1 agonist = human MrgX1 receptor agonism, primary screen; Q96LB2; MrgX1-HEK293 cells, Fluo-4 calcium fluorescence, agonist mode; stronger effect = higher value; B-score at 10 µM; 0.44% of 310,000 active; AID 588627;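 active = calcium response B-score plate-corrected fluorescence ratio at least 3 library SD, with starting fluorescence B-score inside 5 SD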
#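 Test system: Stable human MrgX1 HEK293 cell line | Schedule: Overnight plating before 1 h dye loading | Read-out basis: Baseline-normalised fluorescence change ratio, B-scored | Detection: Kinetic calcium dye fluorescence, Fluo-4 NW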
# RGS4 inh valid = RGS4 inhibitor validation; shares compounds with RGS4 block; HEK293 M3R/RGS4, carbachol calcium Fluo-4 fluorescence; carbachol added at its EC20; 0 = buffer wells, 100 = carbachol control; calcium response, % at 10 µM; 65% of 1,700 active; AID 492999;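 active = duplicate-averaged calcium response above the buffer-only control mean plus 5 SD of those controls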;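 note: integrated fluorescence ratio F max minus min over baseline F0; higher response in RGS4-induced cells means RGS4 inhibition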
# RGS4 uninduced = counter-screen for RGS4 inhibitors: effect in non-induced cells. shares compounds with RGS4 block. HEK293 M3R non-induced, carbachol calcium Fluo-4; submaximal (EC20) carbachol stimulus; buffer wells 0%, carbachol control wells 100%. activity (percent), % at 10 µM. 20% of 1,900 active. AID 493000; call rule not given here;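 note: RGS4 induction absent so cells express M3R without RGS4; higher means more calcium signal and flags a non-specific hit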
# M3R basal Ca ctr = second RGS4 inhibitor counter-screen in uninduced cells lacking carbachol | shares compounds with RGS4 block | HEK293 M3R/RGS4 non-induced, Fluo-4 calcium, no carbachol; normalised: buffer wells 0%, carbachol wells 100% | calcium response (agonist-mode artifact), % at 10 µM | 22% of 1,900 active | AID 493001;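 active = duplicate-averaged calcium rise in uninduced cells above buffer wells' mean plus 5 SD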
# Active calls of the source: *; i = inactive; . = no result shown.
SMILES,MrgX1 allo act,MrgX1 antag,RGS4 pot,RGS4 block,MrgX1 agonist,RGS4 inh valid,RGS4 uninduced,M3R basal Ca ctr
O=C1NC(c2ccccc2)=C(c2nc3ccccc3s2)C(c2ccccc2)N1 (stereo not drawn),i,i,i,i,i,.,30%*,26%*
Cc1cccc(N=c2oc3cc(O)ccc3cc2C(N)=O)c1,i,i,i,4.7*,i,6.0%*,i,30%*
O=[N+]([O-])/C=C\c1ccc(N2CCCC2)c(F)c1,.,.,i,36*,.,34%*,i,75%*
Cc1nc2c3ccccc3n(Cc3ccccc3F)c2s1,i,i,i,i,i,.,.,.
CC(C)COc1ccc(C(=O)CCN2CCCCC2)cc1,i,i,i,i,i,.,.,.
COCCN(CCOC)C(=O)c1cc2sc3ccccc3c2s1,i,i,i,i,i,.,.,.
Cc1cccc(N/N=C(\C(N)=O)C2=NC(C)(C)Cc3ccccc32)c1,13*,i,i,i,i,.,i,i
Nc1cccn2c(-c3ccc(Cl)c(Cl)c3)cnc12,i,i,i,12*,i,7.5%*,i,i
Cc1ccccc1NC(=O)C1CCCN(S(=O)(=O)c2cnc[nH]2)C1 (stereo not drawn),i,i,i,i,i,.,.,.
Cc1cc(C)nc(S/C=C/C(=O)c2ccccc2F)n1,i,i,i,5.8*,i,5.0%*,i,i
COc1ccc(-c2sc3ccc(OC)cc3c2C#CCCO)cc1,i,i,i,i,i,i,i,i
COc1cccc(NC(=O)NC2CCCCCCC2)c1,i,i,i,18*,i,i,i,i
CC(C)CN(C(=O)c1ccc(C(F)(F)F)cc1)c1c(N)n(CC(C)C)c(=O)[nH]c1=O,i,i,i,i,i,.,.,.
COc1ccc(S(=O)(=O)Nc2cccc(-c3ccc(N4CCCCCC4)nn3)c2)c(OC)c1,i,i,i,i,i,.,.,.
CC1C/C(=C/c2ccncc2)C(=O)/C(=C/c2ccncc2)C1 (stereo not drawn),8*,i,i,28*,i,120%*,i,7.5%*
O=C(CCNS(=O)(=O)c1ccccc1)OCC(=O)c1ccc(Br)cc1,i,i,i,i,i,.,.,.
CC1CCN(Cc2c(O)ccc3c(=O)c(-c4nc5ccccc5s4)c(N)oc23)CC1,i,i,i,6.3*,i,12%*,i,i
O=C1C=CC(O)(c2cc(=O)c3c(O)cc(O)cc3o2)C=C1,i,i,i,26*,i,78%*,30%*,i
CC1CN(S(=O)(=O)c2ccc(C(=O)N(CCCN(C)C)c3nc4c(Cl)cccc4s3)cc2)CC(C)O1 (stereo not drawn),i,i,i,i,i,.,.,.
COc1cccc(Cn2c(=O)c3[nH]cnc3n(-c3ccccc3C)c2=O)c1,i,i,i,i,i,.,i,i
O=C(c1ccc(COCC(F)(F)F)o1)N1CCCCCC1,i,i,i,i,i,.,38%*,i
CC(C)C(=O)Nc1c2c(nn1-c1ccc(F)cc1)CS(=O)(=O)C2,i,i,i,i,i,.,.,.
COc1ccc(S(=O)(=O)N2CCCC(C(=O)NCCN3CCOCC3)C2)cc1C (stereo not drawn),i,i,i,i,i,.,.,.
NS(=O)(=O)c1ccc(CNC(=S)NCc2ccc(F)cc2)cc1,i,i,i,i,i,.,.,.
